Screening data as filed in PubChem BioAssay.
In the library only some 2.9% were active in any assay of this set; here they are far more common.
SUMO Mot1 rescue: SUMOylation pathway inhibition by Mot1-301 growth rescue; AID 2716; growth rescue, % at 18.8 µM; S. cerevisiae Mot1-301 growth rescue, ATP luminescence, 38.5C; percent above DMSO median, 100 means doubled; 1% of 320,000 active;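 active means every valid replicate shows activation above 250% relative to neutral control wells; inactive means the rest, any valid replicate at or below 250%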
UBC9 SUMO inh: blocks human SUMOylation mediated by UBC9. HTRF SUMOylation assay, SAE1/SAE2 + UBC9, in vitro. 0.36% of 290,000 active. inhibition, % at 35 µM. P63279; in the data active means inhibition above about 50%, passing the limit was not always enough; inconclusive means no clear call, values can overlap the other calls
Target sequence (P63279 whole entry, looked up): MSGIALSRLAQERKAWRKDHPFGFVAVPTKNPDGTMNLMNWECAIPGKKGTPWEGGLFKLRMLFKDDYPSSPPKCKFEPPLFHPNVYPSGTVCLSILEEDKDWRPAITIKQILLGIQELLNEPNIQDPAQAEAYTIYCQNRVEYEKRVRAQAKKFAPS
FID counter: counter-screen for HCV NS3 helicase inhibitors: DNA intercalator displacement; inhibition, % at 7.9 µM; AID 1845; 0.17% of 290,000 active; DNA fluorescent intercalator displacement, fluorescence; in the data active means inhibition above about 37%;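 further: higher means more ethidium bromide displaced from hairpin DNA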
VIM-2 inhibitor: blocks Pseudomonas aeruginosa VIM-2 metallo-beta-lactamase; purified VIM-2, nitrocefin hydrolysis, epi-absorbance fluorescence; inhibition, % at 5.6 µM; 0.89% of 290,000 active;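 active means inhibition above the mean of all tested compounds plus 3 SD, cutoff set per screening run, cut at about 7.5% in these data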;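 further: red hydrolysis product quenches plate fluorescence so inhibitors raise well fluorescence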
IMP-1 inh: inhibitors of Pseudomonas aeruginosa IMP-1 metallo-beta-lactamase. purified IMP-1, nitrocefin hydrolysis, epi-absorbance fluorescence. inhibition, % at 5.6 µM. 0.45% of 290,000 active. AID 1556;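 active means inhibition above the mean plus 3 SD of all compounds in the same screening run, cut at about 4.5% in these data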
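Assay system: purified IMP-1; Quantity: IMP-1 0.2 nM before substrate addition; Medium: HEPES buffer pH 7.1 with ZnSO4 and Brij 35; Incubation: 15 min enzyme–compound preincubation, then 25 min nitrocefin reaction, 25 °C; Signal: fluorescence quenching readout, ex 480/em 530 nm; Controls: DMSO with and without IMP-1; Repeats: singlicate testing.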
NALP1 inh: blocks the NALP1 inflammasome reconstituted in yeast | S. cerevisiae NALP1/ASC/caspase-1 growth, X-gal OD620, 72 h | inhibition, % at 10 µM | 0.61% of 280,000 active | AID 2071; in the data active means inhibition mostly above about 24%, no sharp cut-off; inactive means mostly below about 32%
VIM-2 confirm: VIM-2 inhibition, confirmation assay. shares compounds with IMP-1 inh. purified VIM-2 enzyme, nitrocefin absorbance. inhibition, % at 5.6 µM. 73% of 200 active; in the data active means inhibition above about 8%
TEM-1 counter: blocks E. coli TEM-1 beta-lactamase, VIM-2 IMP-1 counter-screen; shares compounds with IMP-1 inh; nitrocefin absorbance inhibition; inhibition, % at 5.6 µM; 50% of 200 active; in the data active means inhibition above about 0.66%
Target sequence (P62593 whole entry, looked up): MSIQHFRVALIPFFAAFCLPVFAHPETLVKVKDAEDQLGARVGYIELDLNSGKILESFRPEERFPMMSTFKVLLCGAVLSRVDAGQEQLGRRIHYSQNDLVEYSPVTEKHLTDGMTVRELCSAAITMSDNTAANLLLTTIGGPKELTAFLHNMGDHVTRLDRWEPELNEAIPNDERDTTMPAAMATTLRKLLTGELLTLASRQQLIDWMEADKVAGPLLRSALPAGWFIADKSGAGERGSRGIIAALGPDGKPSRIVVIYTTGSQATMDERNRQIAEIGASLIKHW
IMP-1 confirm: confirmation of P. aeruginosa IMP-1 metallo-beta-lactamase inhibitors | shares compounds with IMP-1 inh | purified IMP-1 enzyme, absorbance substrate hydrolysis | inhibition, % at 5.6 µM | 60% of 200 active | AID 2189; in the data active means inhibition above about 4.9%
Numbers stand for hits; 0 = inactive; ? = inconclusive; - = not tested or not shown.

SMILES | SUMO Mot1 rescue | UBC9 SUMO inh | FID counter | VIM-2 inhibitor | IMP-1 inh | NALP1 inh | VIM-2 confirm | TEM-1 counter | IMP-1 confirm
COc1ccc(C(=O)C(CN2CCOCC2)c2ccccc2)cc1 (centres undefined) | 0 | 0 | 0 | 0 | 0 | 0 | - | - | -
Cc1cccc(C)c1NC(=O)CNC(=O)c1cccnc1 | 0 | 0 | 0 | 0 | 0 | 0 | - | - | -
O=C(CCC(=O)c1ccccc1)NCc1ccccc1 | 0 | 0 | 0 | 0 | 0 | 0 | - | - | -
O=C1/C(=C\c2cc(Cl)c(O)c(Cl)c2)SC(=S)N1Cc1ccccc1 | 0 | 0 | 0 | 18 | 18 | 0 | 18 | 54 | 14
CCCCN(C)Cc1cc(=O)oc2ccc3ccccc3c12 | 0 | 0 | 0 | 0 | 0 | 0 | - | - | -
CCc1cc(=O)oc2cc(C)c(CN3CCCC3)c(O)c12 | 0 | 0 | 0 | 15 | 20 | 0 | 18 | 0 | 8.8
Cc1cc(C(=O)O)cc(S(=O)(=O)Nc2ccccc2C(=O)NC(C)c2ccccc2)c1C (centres undefined) | 0 | 0 | 0 | 0 | 0 | 0 | - | - | -
COc1ccccc1Nc1nc(-c2sc(N)nc2C)cs1 | 0 | 0 | 0 | 0 | 0 | 0 | - | - | -
COc1ccc(NC(=O)NS(=O)(=O)c2ccc(C)cc2)cn1 | 0 | 0 | 0 | 16 | 12 | 0 | 0 | 0 | 0
COCCNCCCCOc1ccc(Br)cc1C | 0 | 0 | 0 | 0 | 0 | 0 | - | - | -
COCCCNC(=O)c1ccc2c3c(onc13)-c1ccccc1C2=O | 0 | 0 | 0 | 0 | 0 | 0 | - | - | -
Cc1ccc(NC(=O)C2C(c3ccccc3)C=CC(c3ccccc3)C2C(=O)O)cc1 (centres undefined) | 0 | 0 | 0 | 46 | 85 | 0 | 0 | 0 | 61
Cc1ccccc1Nc1nnc(SCC(=O)NCc2ccco2)s1 | - | 0 | 0 | 0 | 0 | 0 | - | - | -
COc1ccccc1-c1ccc(/C=C2/C=C(C)OC2=O)o1 | 0 | 0 | 0 | 0 | 0 | 0 | - | - | -
CN1C(=CC=C2C=C(I)C(=O)C(I)=C2)C(C)(C)c2ccccc21 | - | 0 | 0 | 0 | 0 | 0 | - | - | -
O=C1Cc2cc(CCN3CCN(c4nsc5ccccc45)CC3)c(Cl)cc2N1 | - | 0 | 0 | 0 | 0 | 0 | - | - | -
CC(C)C(CCN1C(=O)c2ccccc2C1=O)c1ccco1 (centres undefined) | 0 | 0 | 0 | 15 | 7.3 | 0 | 33 | 0 | 19
O=c1[nH]c(=O)n(Cc2ccccc2)c2nc(-c3ccc(C(F)(F)F)cc3)n(CCO)c12 | 0 | 0 | 0 | 0 | 0 | 0 | - | - | -
O=C(O)c1ccc(C2(c3ccc(C(=O)O)cc3)OC(=O)c3ccccc32)cc1 | 0 | 0 | 0 | 0 | 0 | 0 | - | - | -
Cc1cc(NC2CCCCC2)nc2ccccc12 | 0 | 0 | 0 | 0 | 0 | 0 | - | - | -
C[n+]1cc(C(=O)N2CCCCC2)ccc1/C=C/c1c[nH]c2ccccc12 | 0 | 0 | 0 | 0 | 4.9 | 0 | 14 | 0.5 | 5.6
CCCCN(C(=O)COC(=O)c1ccc(C=O)cc1)c1c(N)n(CCC)c(=O)[nH]c1=O | 0 | - | - | - | - | - | - | - | -
CC[n+]1ccc(/C=C/c2c[nH]c3ccccc23)cc1 | 0 | 0 | 0 | 8.2 | 5.6 | 0 | 8.1 | 2.7 | 0
Cc1c(CNCCC2=CCCCC2)c(C(=O)O)c(C)n1Cc1ccccc1 | 0 | 0 | 0 | 0 | 0 | 0 | - | - | -
CCCCNc1ccc2c3c(cccc13)C(=O)N(CCCC)C2=O | - | 0 | 0 | 15 | 12 | 0 | 22 | 63 | 18
SMILES | SUMO Mot1 rescue | UBC9 SUMO inh | FID counter | VIM-2 inhibitor | IMP-1 inh | NALP1 inh | VIM-2 confirm | TEM-1 counter | IMP-1 confirm
COc1ccc(-c2occ(C(=O)O)c2C(=O)O)cc1 | 0 | 0 | 0 | 10 | 26 | 0 | 18 | 0 | 22
CCCN1C(=O)c2cccc3c(N4CCCCC4)ccc(c23)C1=O | 0 | 0 | 0 | 32 | 24 | 0 | 12 | 6.5 | 5.5
O=C(OCN1C(=O)c2ccccc2C1=O)c1cccc(S(=O)(=O)N2CCOCC2)c1 | 0 | 0 | 0 | 0 | 0 | 0 | - | - | -
CN1CCN(S(=O)(=O)c2ccc(-c3ccc(Cl)cc3)cc2)CC1 | 0 | 0 | 0 | 11 | 42 | 0 | 0 | 0 | 0
Cc1ccc2nc3c(cc(C(=O)NCCCn4ccnc4)n3C)c(=O)n2c1 | 0 | ? | 0 | 15 | 8.4 | 0 | 0 | 0 | 0
N#CC1=C(N)S[C@H](C(=O)C23CC4CC(CC(C4)C2)C3)[C@H]1c1ccncc1 | 0 | 0 | 0 | 22 | 55 | 0 | 0 | 0 | 5.8
COc1ccc(/C=C2\SC(=O)NC2=S)cc1OC | 0 | 0 | 0 | 12 | 6.8 | 0 | 0 | 0 | 0
O=C(O)C1CCN(C(=O)COc2ccc3c4c(c(=O)oc3c2)CCCC4)CC1 | 0 | 0 | 0 | 0 | 0 | 0 | - | - | -
Cc1ccc2c(c1)[C@H]1[C@H](CO2)[C@H](c2ccccc2)[C@]2(C)C(=O)Nc3ccc(Br)cc3C(=O)N12 | 0 | - | - | - | - | - | - | - | -
O=C(COc1ccc2c3c(c(=O)oc2c1)CCCC3)NCCCN1CCCC1=O | 0 | 0 | 0 | 0 | 0 | 0 | - | - | -
O=C(CSc1nc2nc(-c3cccs3)cc(C(F)(F)F)c2c(=O)[nH]1)C(F)(F)F | 0 | 0 | 0 | 22 | 4.9 | 0 | 26 | 0 | 0
CCOC(=O)NC(=O)/C(C#N)=C\Nc1sccc1C(=O)OC | 0 | 0 | 0 | 7.7 | 9.1 | 0 | 0 | 0 | 0
Cc1cccc(Nc2nc(C)nc3c2oc2ccccc23)c1 | 0 | 0 | 0 | 0 | 0 | 0 | - | - | -
CCc1cc(=O)oc2cc(C)c(CN3CCCCC3)c(O)c12 | 0 | 0 | 0 | 13 | 19 | 0 | 0 | 0 | 0
O=C1/C(=C/c2cccnc2)SC(=S)N1c1ccc(O)cc1 | 0 | 0 | 0 | 9.2 | 6.0 | 0 | 11 | 0 | 0
CN1/C(=C\C=C2/C(=O)Oc3ccccc3C2=O)C(C)(C)c2ccccc21 | 0 | 0 | 0 | 9.6 | 13 | 0 | 31 | 45 | 24
CCN(CC)C(=O)Cn1cc(C(=O)C(=O)N2CCc3ccccc32)c2ccccc21 | 0 | 0 | 0 | 0 | 0 | 0 | - | - | -
O=C1CC(NCc2ccc3c(c2)OCO3)C(=O)N1CCc1ccccc1 (centres undefined) | 0 | 0 | 0 | 47 | 42 | 0 | 0 | 0 | 0
CCOc1ccc(Nc2ccc(C(=O)O)cc2[N+](=O)[O-])cc1 | 0 | 0 | 0 | 0 | 0 | 0 | - | - | -
COc1ccccc1CNC(=O)c1cccc2c1C(=O)N(Cc1cccnc1)C2 | 0 | 0 | 0 | 0 | 0 | 0 | - | - | -
Cc1ccc2[nH]cc(/C=C/c3cc[n+](C)cc3)c2c1 | 0 | 0 | 0 | 15 | 5.7 | 0 | 15 | 5.1 | 5.9
Cn1c2ccccc2c2cc(C(=O)NNS(=O)(=O)c3ccc(F)cc3)sc21 | 0 | 0 | 0 | 0 | 5.0 | 0 | 0 | 0 | 0
CN1CCN(c2ccc([N+](=O)[O-])cc2C(=O)c2ccc(Cl)cc2)CC1 | 0 | 0 | 0 | 0 | 0 | 0 | - | - | -
CCN(CC)c1ccc(/C=C/C(=O)c2ccc(Br)cc2)cc1 | 0 | 0 | 0 | 14 | 8.0 | 0 | 33 | 48 | 31
